In ChEMBL document CHEMBL1144496, “Design, synthesis, and biological evaluation of novel iso-D-2',3'-dideoxy-3'-fluorothianucleoside derivatives” (Bioorg Med Chem, 2007):
Converted amounts (≈) assume the structure as drawn. The source made the active and inactive calls. The rule behind the calls is not given here.

What was measured:
Human alphaherpesvirus 1 = assay: Antiviral activity against HSV1 by CPE assay; format: functional, organism-based
Outline: (§1)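 Compounds were tested at concentrations up to 100 μg/mL, and antiviral activity was expressed as EC50. For the […] line, the virus was strain […]. Cell hosts named in the work were MT4 (HTLV-1-infected human T-lymphocytes), HeLa and Vero (African green monkey kidney) cells.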

Vero = assay: Cytotoxicity against Vero cells; format: cell-based; conditions: chlorocebus sabaeus
Outline: (§2)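 Cytotoxicity was assessed on uninfected cells: Vero (African green monkey kidney) and HeLa (human cervical carcinoma). Compounds were tested up to 100 μg/mL, and the value was reported as CC50, the 50% cytotoxic concentration.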

Human alphaherpesvirus 2 = assay: Antiviral activity against HSV2 by CPE assay; format: functional, organism-based; outline: as §1
[1] = tested on: Human T-cell leukemia virus type I; assay: Cytostatic activity against HTLV1 infected human MT4 lymphocyte; format: functional
Outline: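 HTLV-1-infected human T-lymphocyte MT4 cells were exposed to compound at concentrations up to 100 μg/mL. Read-out was the 50% cytostatic concentration (CS50).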

Feline coronavirus = assay: Antiviral activity against Feline coronavirus WSU; format: functional, organism-based
Outline: (§3)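 Feline virus strain WSU screened together with influenza A strains; test concentrations went up to 100 μg/mL, with antiviral activity and cytotoxicity both assessed.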

Coxsackievirus B3 = assay: Antiviral activity against coxsackie B virus type 3 by CPE assay; format: functional, organism-based; conditions: Enterovirus B
HeLa = assay: Cytotoxicity against human HeLa cells; format: cell-based; outline: as §2
[2] = tested on: Encephalomyocarditis virus; assay: Antiviral activity against encephalomyocarditis virus by CPE assay; format: functional, organism-based; conditions: Cardiovirus A; outline: as §1
[3] = tested on: Vesicular stomatitis virus; assay: Antiviral activity against vesicular stomatitis virus by CPE assay; format: functional, organism-based; outline: as §1
Influenza A virus [4] = format: functional, organism-based; conditions: H1N1
Influenza A virus [5] = assay: Antiviral activity against influenza virus type A H3N2; format: functional, organism-based
Outline: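 Influenza A viruses were H1N1 strain Taiwan and H3N2 strain Johannesburg. Compounds were tested for antiviral activity and cytotoxicity at concentrations up to 100 μg/mL.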

[6] = tested on: Feline infectious peritonitis virus; assay: Antiviral activity against FIP WSU; format: functional; outline: as §3
[7] = tested on: Human immunodeficiency virus 1; assay: Antiviral activity against HIV1 3B by CPE assay; format: functional, organism-based; conditions: Human immunodeficiency virus 1, 3B

For `O=c1[nH]cnc2c1ncn2[C@H]1CC[C@@H](CO)O1` [DIDANOSINE], the EC50 (Human alphaherpesvirus 1) was 0.17 µg/mL (≈ 0.72 µM), the CC50 (Vero) was > 10 µg/mL and the EC50 (Human alphaherpesvirus 2) was 0.47 µg/mL (≈ 1.99 µM). The CS50 [1] was >100 µg/mL.

For `Cc1cn([C@@H]2CS[C@H](CO)[C@H]2F)c(=O)[nH]c1=O`, the EC50 (Human alphaherpesvirus 1) was > 100 µg/mL, the Activity (Feline coronavirus) was “inactive” and the CC50 (Vero) was > 100 µg/mL. For the same molecule, the EC50 (Coxsackievirus B3) was > 100 µg/mL, the CC50 (HeLa) was > 100 µg/mL and the EC50 [2] was > 100 µg/mL. For the same molecule, the EC50 [3] was > 100 µg/mL, the Activity (Influenza A virus [4]) was “inactive” and the Activity (Influenza A virus [5]) was “inactive”. For the same molecule, the Activity [6] was “inactive”, the EC50 (Human alphaherpesvirus 2) was > 100 µg/mL and the CS50 [1] was >100 µg/mL. For the same molecule, the EC50 [7] was > 100 µg/mL.

For `Nc1ccn([C@@H]2CS[C@H](CO)[C@H]2F)c(=O)n1`, the EC50 (Human alphaherpesvirus 1) was > 100 µg/mL, the Activity (Feline coronavirus) was “inactive” and the CC50 (Vero) was > 100 µg/mL. For the same molecule, the EC50 (Coxsackievirus B3) was > 14.5 µg/mL, the CC50 (HeLa) was 14.54 µg/mL (≈ 59.3 µM) and the EC50 [2] was > 14.5 µg/mL. The EC50 [3] was 9.43 µg/mL (≈ 38.4 µM), the Activity (Influenza A virus [4]) was “inactive” and the Activity (Influenza A virus [5]) was “inactive”. The Activity [6] was “inactive”, the EC50 (Human alphaherpesvirus 2) was > 100 µg/mL and the CS50 [1] was >100 µg/mL. The EC50 [7] was > 100 µg/mL.

In the case of `NC(=O)c1ncn([C@@H]2O[C@H](CO)[C@@H](O)[C@H]2O)n1` [RIBAVIRIN], the EC50 (Coxsackievirus B3) is reported as 64.1 µg/mL (≈ 262 µM), the CC50 (HeLa) is reported as > 300 µg/mL and the EC50 [2] is reported as 23.4 µg/mL (≈ 96 µM). It also gave an EC50 [3] of 10.3 µg/mL (≈ 42.3 µM).

`O=c1ccn([C@@H]2CS[C@H](CO)[C@H]2F)c(=O)[nH]1` was tested, and the EC50 (Human alphaherpesvirus 1) was > 100 µg/mL, the Activity (Feline coronavirus) was “inactive” and the CC50 (Vero) was > 100 µg/mL. The EC50 (Coxsackievirus B3) was > 100 µg/mL, the CC50 (HeLa) was > 100 µg/mL and the EC50 [2] was > 100 µg/mL. For the same molecule, the EC50 [3] was > 100 µg/mL, the Activity (Influenza A virus [4]) was “inactive” and the Activity (Influenza A virus [5]) was “inactive”. The Activity [6] was “inactive”, the EC50 (Human alphaherpesvirus 2) was > 100 µg/mL and the CS50 [1] was >100 µg/mL. The EC50 [7] was > 100 µg/mL.

`Nc1ncnc2c1ncn2[C@@H]1CS[C@H](CO)[C@H]1F` was tested, and the EC50 (Human alphaherpesvirus 1) was > 100 µg/mL, the Activity (Feline coronavirus) was “inactive” and the CC50 (Vero) was > 100 µg/mL. For the same molecule, the EC50 (Coxsackievirus B3) was > 100 µg/mL, the CC50 (HeLa) was > 100 µg/mL and the EC50 [2] was > 100 µg/mL. The EC50 [3] was > 100 µg/mL, the Activity (Influenza A virus [4]) was “inactive” and the Activity (Influenza A virus [5]) was “inactive”. The Activity [6] was “inactive”, the EC50 (Human alphaherpesvirus 2) was > 100 µg/mL and the CS50 [1] was >100 µg/mL. For the same molecule, the EC50 [7] was > 100 µg/mL.
